The text below walks through data of paper PMC9123270 (The Journal of Biological Chemistry, 2022).

Broadly, the Kd is the concentration at which binding is half-saturated. A high value points to lower affinity. One may read the koff as the first-order rate constant of dissociation. The term kon denotes the rate constant with which the complex forms. A high value points to faster complex formation.

Assay [1] addresses Anopheles gambiae D7 long-form salivary protein AngaD7L2 (Anopheles gambiae). As to the kind of experiment: SPR.
Assay [2] has as its system Human platelet-rich plasma. As to the kind of experiment: Platelet aggregation assay. The class given is cell-based.
Assay [3] deals with Third-order mesenteric arteries. As to the kind of experiment: Vasoconstriction by pressure myography in isolated mesenteric arteries. Details: species or system C57Bl/6J mice. The following applies: for LogIC50 of vasoconstriction to U-46619: n = 6.
Assay [4] can be described thus: PEAQ-ITC screen against five biogenic amines and five lipids. In kind it is binding. The following applies: leukotrienes other than LTC4. The method, boiled down:
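Isothermal titration calorimetry in TBS (20 mM Tris–HCl, 150 mM NaCl, pH 7.4) at 30 °C, 750 rpm. Protein at 5 μM was titrated with 10 μl injections of ligand at 50 μM every 150 s. Lipid ligands were dried under nitrogen, resuspended in TBS, vortexed and sonicated 10 min. Samples were degassed. Data were fitted to a single-site model. At least three replicates.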

The test system of assay [5] is normal control plasma. As to the kind of experiment: Activated partial thromboplastin. In kind it is biochemical, human. The following applies: recombinant protein 15 μM, 5 μl in 50 μl plasma. Summed up: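 Plasma (50 μl) was preincubated 2 min at 37 °C with 5 μl of test protein (15 μM in Hepes buffer), Hepes buffer (negative control) or 3 μM Alboserpin (positive control). aPTT reagent was added for 3 min at 37 °C, then clotting was started with prewarmed 25 mM CaCl2. Clotting time was recorded on a coagulation analyzer and converted to ratios. Run in triplicate.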

Assay [6] relates to normal control plasma. As to the kind of experiment: Prothrombin. In kind it is biochemical, human. The conditions noted are these: recombinant protein 15 μM, 5 μl in 50 μl plasma. Summed up:
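Normal control plasma (50 μl) was incubated 2 min at 37 °C with 5 μl of test protein (15 μM in Hepes buffer), Hepes buffer (negative control) or 3 μM Alboserpin (positive control). PT was started by adding Neoplastine CI Plus reagent, and clotting time was recorded with stirring. Run in triplicate.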

The subject of assay [7] is normal control plasma. As to the kind of experiment: Plasma recalcification assay. In kind it is biochemical, human.

Values joined by “and” are separate entries in the source; they are usually repeats but may differ in a detail not shown here. Equal values may be shown once.

In assay [1], “human coagulation factor XII (natural protein)” gave a Kd of 16.4 nM, a koff of 0.0169 s⁻¹ and a kon of 125000 M⁻¹ s⁻¹.
In assay [1], “human coagulation factor XI (natural protein)” gave a Kd of 8.47 nM, a koff of 0.00696 s⁻¹ and a kon of 99200 M⁻¹ s⁻¹.
In the same order, the values of human coagulation factor XIIa (enzyme) are 5.03 nM, 0.403 s⁻¹ and 2.03e+08 M⁻¹ s⁻¹.

B1: AngaD7L1: Recombinant Anopheles gambiae D7 long-form salivary protein, 6xHis-tagged, expressed in human embryonic kidney cells (protein, UniProt Q7PJ76 22-311, looked up)
Long form salivary protein …: FKALDPEEAWYVYERCHEDHLPSGPNRETYLKTWKFWKLEPNDAVTHCYVKCTLAGLQMYDEKTNTFKPETVPVQHEAYKSFTEVESSKVNELQQALSSLNAGSGSCAEVFNAYLPVHNKYVGVSRKIYHGTVDSVAKIYEAKPEIKKQEESFFAYCAKKALGANGKEGYTKLRDYELADSAEFRNAMDCVFRGFRYMDDSGLKVDEVVRDFNLINKSDLEPEVRSVLASCTGTQAYDYYSCLLNSPVKEDFRNAFYFHELRSANYGYLAMGKVYEGPEKVKEELKKLNY
modifications: 6xHis tag
Consider B1, for which the “Effect on platelet aggregation” value is reported as “reduced platelet aggregation” in assay [2] (agonist 0.3 μM U-46619, protein 0.3 μM); “platelet aggregation was inhibited” in assay [2] (agonist 0.3 μM U-46619, protein 1 μM); “platelet aggregation was inhibited” in assay [2] (agonist 0.7 μM U-46619, protein 1 μM); “inhibited platelet aggregation” in assay [2] (agonist 0.7 μM U-46619, protein 3 μM); “no effect” in assay [2] (agonist 1 μM arachidonic acid, protein at any concentration); “did not inhibit platelet aggregation” in assay [2] (agonist 1 μg/ml collagen, protein 0.3 μM). The “Effect on platelet aggregation” value in assay [2] (agonist 1 μg/ml collagen, protein 3 μM) is “reduced platelet aggregation”; in assay [2] (agonist 10 μg/ml collagen, protein 1 μM), “no effect”. The “LogIC50 of vasoconstriction to U-46619” value in assay [3] (after AngaD7L1 washout) is −8.10; in assay [3] (in presence of AngaD7L1 10 μM), −6.4 and −6.38. For the same molecule, the “fold reduction in effective constrictive potency of U-46619” value in assay [3] (in presence of AngaD7L1 10 μM) is roughly 70 fold. For the same molecule, the “Binding of other leukotrienes” value in assay [4] is recorded as “did not bind any other leukotriene”.

B2: AngaD7L2: Recombinant Anopheles gambiae D7 long-form salivary protein, 6xHis-tagged, expressed in human embryonic kidney cells (protein)
chain: AQPWKALDPEQALYVYKRCYEDHLPAGSSRVTYLKSWNAWKLEPNDAVTHCYAKCVLIGLQLYEEKDKAFKSERIPVQHEAYKTLNEANSREVTEYQQALASINAGDGSCVALYNAYLPVHNKFVDLSRKLYHGTVEGAAKIYAAMPQIKQKGESFFAYCAKKIWGGYNKKEWKRGRNYELSGSSQFKKVIDCIFRGLRYMDDSGLKVDEVVRDFNLINKSDLEPEVRSVLASCTGTQAYDYYSCLLNSPVKEDFKNAFDFHELRSADYAFLLRGKVYEGPEQVKEEMKHLNTTVHF
modifications: left off: His6, C-terminal, state not stated
Take B2: in the assay on normal control plasma [5], the “aPTT time to coagulation (intrinsic pathway)” value is given as “significantly increased”. In addition, the “PT clotting time (extrinsic pathway)” value in the assay with normal control plasma [6] is recorded as “did not have an observable effect”. In addition, the “Plasma recalcification (time to OD = 0.025)” value is reported as “entirely unable to coagulate” with normal control plasma [7] (final concentration 5 μM) and “dose-dependent anticoagulant response” in the assay with normal control plasma [7] (serially diluted recombinant protein, versus Hepes buffer negative control).
